{
  "source": "paper PMC3415686",
  "about": "(Bioorganic & medicinal chemistry letters, 2012)",
  "key": {"[1]": {"target": "Bcr-Abl-T315I-Ba/F3 (Homo sapiens, UniProt P00519+P11274, T315I)", "assay": "Cellular antiproliferative activity on mutant Bcr-Abl-T315I-Ba/F3", "assay_type": "cell-based, murine", "summary_of_the_method": "(§1)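 Murine pre-B Ba/F3 cells transformed with the Bcr-Abl oncogene were used for cellular Bcr-Abl inhibition. Transformed cells grow without interleukin-3 (IL-3). Untransformed parental Ba/F3 cells proliferate only when IL-3 is present.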"}, "[2]": {"target": "wt Bcr-Abl-Ba/F3 (Homo sapiens, UniProt P00519+P11274)", "assay": "Cellular antiproliferative activity on wt Bcr-Abl-Ba/F3", "assay_type": "cell-based, murine", "conditions": "for antiproliferative activity against wild-type Bcr-Abl (in words): Ba/F3 cells transformed with Bcr-Abl", "summary_of_the_method": "as §1"}, "[3]": {"test_system": "panel of 353 kinases", "assay": "KINOMEscan kinase selectivity profiling", "assay_type": "binding", "conditions": "10 μM", "summary_of_the_method": "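KINOMEscan competition binding screen with the test compound at 10 μM against 353 kinases. Hits were kinases with an Ambit score below 10% of the DMSO control. S(10) is the number of kinases scoring below ten divided by the total number of kinases tested at that concentration.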"}, "[4]": {"assay": "Pharmacokinetics following oral and intravenous delivery", "assay_type": "in vivo, rats", "conditions": "rat", "summary_of_the_method": "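Rats were dosed with the test compound orally and intravenously; the oral dose was 2 mg/kg. Serum drug levels were followed to derive oral bioavailability (%F), half-life, Cmax and clearance.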"}, "[5]": {"test_system": "wt-Ba/F3", "assay": "Cytotoxicity on wt", "assay_type": "cell-based, murine", "summary_of_the_method": "as §1"}},
  "data": [
    {"compound": "Nc1nc2ccc(-c3cccc(C(=O)Nc4cccc(C(F)(F)F)c4)c3)nc2s1", "note": "[Compound 9a]", "values": [
      {"measurement": "antiproliferative activity against T315I-Bcr-Abl (in words)", "setting": "[1]; Ba/F3 cells transformed with T315I-Bcr-Abl", "result": "did not display antiproliferative activity"},
      {"measurement": "antiproliferative activity against wild-type Bcr-Abl (in words)", "setting": "[2]", "result": "did not display antiproliferative activity"}
    ]},
    {"compound": "CCN1CCN(Cc2ccc(NC(=O)c3cccc(-c4ccc5nc(NC(=O)C6CC6)sc5n4)c3)cc2C(F)(F)F)CC1", "note": "[Compound 22]", "values": [
      {"measurement": "improvement in cellular antiproliferative activity relative to 11 against T315I-Bcr-Abl", "setting": "[1]; relative to 11", "result": "~6", "unit": "fold"},
      {"measurement": "EC50", "setting": "[2]; read-out: Cellular antiproliferative activity (EC50, μM) Bcr-Abl (wt), wt Bcr-Abl-Ba/F3", "result": 0.098, "unit": "µM"},
      {"measurement": "S(10) score (kinases inhibited below a score of ten / total kinases tested)", "setting": "[3]", "result": 0.10},
      {"measurement": "AUC (%extrapolated)", "setting": "[4]; IV 1 mg/kg", "result": 35.3, "unit": "%"},
      {"measurement": "AUC (%extrapolated)", "setting": "[4]; PO 2 mg/kg", "result": 35, "unit": "%"},
      {"measurement": "Tmax", "setting": "[4]; serum, iv, 1 mg/kg", "result": 4.8, "unit": "min"},
      {"measurement": "clearance", "setting": "[4]; serum, iv, 1 mg/kg", "result": 13, "unit": "mL/min/kg"},
      {"measurement": "Tmax", "setting": "[4]; serum, po, 2 mg/kg", "result": 162, "unit": "min"},
      {"measurement": "decrease in cytotoxicity against parental Ba/F3 cells relative to 11", "setting": "[5]; relative to 11", "result": 3, "unit": "fold"}
    ]},
    {"compound": "O=C(Nc1ccc(N2CCNCC2)c(C(F)(F)F)c1)c1cccc(-c2ccc3nc(NC(=O)C4CC4)sc3n2)c1", "note": "[Compound 24]", "values": [
      {"measurement": "loss of cellular activity relative to 22", "setting": "[2]; relative to 22, cell line not given", "result": "approximately 10 fold"}
    ]},
    {"compound": "Cc1cn(-c2cc(NC(=O)c3cccc(-c4ccc5nc(NC(=O)C6CC6)sc5n4)c3)cc(C(F)(F)F)c2)cn1", "note": "[Compound 26]", "values": [
      {"measurement": "S(10) score (kinases inhibited below a score of ten / total kinases tested)", "setting": "[3]", "result": 0.36},
      {"measurement": "AUC (%extrapolated)", "setting": "[4]; IV 1 mg/kg", "result": 8.7, "unit": "%"},
      {"measurement": "AUC (%extrapolated)", "setting": "[4]; PO 2 mg/kg", "result": 21, "unit": "%"},
      {"measurement": "Tmax", "setting": "[4]; serum, iv, 1 mg/kg", "result": 8.4, "unit": "min"},
      {"measurement": "Tmax", "setting": "[4]; serum, po, 2 mg/kg", "result": 66, "unit": "min"}
    ]},
    {"compound": "CCN1CCN(Cc2ccc(NC(=O)c3ccc(C)c(-c4ccc5nc(NC(=O)C6CC6)sc5n4)c3)cc2C(F)(F)F)CC1", "note": "[Compound 27]", "values": [
      {"measurement": "antiproliferative activity against wild-type Bcr-Abl (in words)", "setting": "[2]", "result": "exceptionally potent"}
    ]},
    {"compound": "CCN1CCN(Cc2ccc(NC(=O)Nc3cccc(-c4ccc5nc(NC(=O)C6CC6)sc5n4)c3)cc2C(F)(F)F)CC1", "note": "[Compound 32]", "values": [
      {"measurement": "improved activity on T315I Bcr-Abl (urea linkage)", "setting": "[1]; urea linkage in place of amide", "result": "5–10 fold"},
      {"measurement": "improved activity on wild-type Bcr-Abl (urea linkage)", "setting": "[2]; urea linkage in place of amide", "result": "5–10 fold"},
      {"measurement": "increased cytotoxicity towards parental Ba/F3 cells (urea linkage)", "setting": "[5]; urea linkage in place of amide", "result": "approximately 5 fold"}
    ]},
    {"compound": "Cc1cn(-c2cc(NC(=O)Nc3cccc(-c4ccc5nc(NC(=O)C6CC6)sc5n4)c3)cc(C(F)(F)F)c2)cn1", "note": "[Compound 33]", "values": [
      {"measurement": "reduction in cellular activity against T315I-Bcr-Abl compared to 22", "setting": "[1]; compared to 22", "result": "~4", "unit": "fold"}
    ]}
  ]
}
